Laboratory results reported in ChEMBL document CHEMBL4371041, “Synthesis and evaluation of thieno[3,2-d]pyrimidine derivatives as novel FMS inhibitors” (Bioorg Med Chem Lett, 2019).

How the values were obtained:
[1] = AUC (0 to 7 hrs) in CD-1 mouse at 3 mg/kg, iv; format: ADME, organism-based; design: dose 3 mg/kg, time < 7 hr, route intravenous; settings: in vivo
[2] = Clearance in CD-1 mouse at 3 mg/kg, iv; format: ADME, organism-based; settings: in vivo
[3] = AUC (0 to 7 hrs) in CD-1 mouse at 10 mg/kg, po; format: ADME, organism-based; design: time < 7 hr, dose 10 mg/kg, route oral; settings: in vivo
[4] = Stability in human hepatocytes assessed as parent compound remaining measured after 60 mins; format: ADME, cell-based, Hepatocyte; settings: read-out: Stability
Cytochrome P450 2D6 = Cytochrome P450 2D6 (Homo sapiens, UniProt P10635); test: Inhibition of CYP2D6 in human liver microsomes by LC-MS/MS analysis; format: ADME
Summary of the method: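 Reversible CYP inhibition measured in human liver microsomes; metabolite formation quantified by LC/MS/MS.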

[5] = molecular target: Voltage-gated inwardly rectifying potassium channel KCNH2 (Homo sapiens, UniProt Q12809); test: Displacement of Tracer Red from human ERG by fluorescence polarization assay
[6] = molecular target: Discoidin domain-containing receptor 2 (Homo sapiens, UniProt Q16832); test: Inhibition of recombinant human N-terminal His6-tagged DDR2 (467 to end residues) expressed in baculovirus infected Sf21 insect cells using Axltide as substrate in presence of [gamma-33P]-ATP or [gamma-32P]-ATP
Summary of the method: (§1)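 Kinase panel of twenty-eight enzymes; IC50 values determined with ATP at the respective Km of each kinase.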

[7] = molecular target: Fibroblast growth factor receptor 1 (Homo sapiens, UniProt P11362); test: Inhibition of recombinant human N-terminal GST-tagged FGFR1 (456 to 765 residues) expressed in baculovirus infected Sf21 insect cells using IGF-IRtide (12-527) as substrate in presence of [gamma-33P]-ATP or [gamma-32P]-ATP; summary of the method: as §1
[8] = molecular target: Vascular endothelial growth factor receptor 2 (Homo sapiens, UniProt P35968); test: Inhibition of recombinant human N-terminal His6-tagged KDR (790 to end residues) expressed in baculovirus infected Sf21 insect cells using MBP as substrate in presence of [gamma-33P]-ATP or [gamma-32P]-ATP; summary of the method: as §1
[9] = molecular target: Tyrosine-protein kinase ABL1 (Homo sapiens) (UniProt P00519); test: Inhibition of recombinant human N-terminal His6-tagged Abl (27 to end residues) expressed in baculovirus infected Sf21 insect cells at 1 uM using Abltide as substrate in presence of [gamma-33P]-ATP or [gamma-32P]-ATP relative to control
[10] = molecular target: NUAK family SNF1-like kinase 1 (Homo sapiens) (UniProt O60285); test: Inhibition of recombinant human N-terminal His6-tagged ARK5 (2 to end residues) expressed in baculovirus infected Sf21 insect cells at 1 uM using CHKtide as substrate in presence of [gamma-33P]-ATP or [gamma-32P]-ATP relative to control
[11] = molecular target: Mast/stem cell growth factor receptor Kit (Homo sapiens) (UniProt P10721); test: Inhibition of recombinant human N-terminal GST-tagged c-Kit (544 to end residues) expressed in baculovirus infected Sf21 insect cells at 1 uM using Poly (Glu4-Tyr) (4:1) as substrate in presence of [gamma-33P]-ATP or [gamma-32P]-ATP relative to control
[12] = molecular target: Epidermal growth factor receptor (Homo sapiens) (UniProt P00533); test: Inhibition of recombinant human N-terminal GST-tagged EGFR (696 to end residues) expressed in baculovirus infected Sf21 insect cells at 1 uM using Angiotensin2 peptide as substrate in presence of [gamma-33P]-ATP or [gamma-32P]-ATP relative to control
[13] = molecular target: Ephrin type-A receptor 5 (Homo sapiens) (UniProt P54756); test: Inhibition of recombinant human N-terminal His6-tagged EphA5 (655 to 956 residues) expressed in baculovirus infected Sf21 insect cells at 1 uM using Axltide as substrate in presence of [gamma-33P]-ATP or [gamma-32P]-ATP relative to control
[14] = molecular target: Receptor-type tyrosine-protein kinase FLT3 (Homo sapiens) (UniProt P36888); test: Inhibition of recombinant human N-terminal GST-tagged FLT3 (564 to end residues) expressed in baculovirus infected Sf21 insect cells at 1 uM using Abltide as substrate in presence of [gamma-33P]-ATP or [gamma-32P]-ATP relative to control
[15] = molecular target: Hepatocyte growth factor receptor (Homo sapiens) (UniProt P08581); test: Inhibition of recombinant human N-terminal His6-tagged Met (974 to end residues) expressed in baculovirus infected Sf21 insect cells at 1 uM using KKKSPGEYVNIEFG as substrate in presence of [gamma-33P]-ATP or [gamma-32P]-ATP relative to control
[16] = molecular target: Tyrosine-protein kinase FRK (Homo sapiens) (UniProt P42685); test: Inhibition of recombinant human N-terminal His6-tagged PTK5 (218 to end residues) expressed in baculovirus infected Sf21 insect cells at 1 uM using JAK3tide as substrate in presence of [gamma-33P]-ATP or [gamma-32P]-ATP relative to control
[17] = molecular target: Proto-oncogene tyrosine-protein kinase receptor Ret (Homo sapiens) (UniProt P07949); test: Inhibition of recombinant human N-terminal GST-tagged Ret (658 to end residues) expressed in baculovirus infected Sf21 insect cells at 1 uM using IFG-1Rtide as substrate in presence of [gamma-33P]-ATP or [gamma-32P]-ATP relative to control
[18] = molecular target: Ribosomal protein S6 kinase alpha-1 (Homo sapiens) (UniProt Q15418); test: Inhibition of RSK1 (unknown origin) at 1 uM in presence of [gamma-33P]-ATP or [gamma-32P]-ATP relative to control
[19] = molecular target: High affinity nerve growth factor receptor (Homo sapiens) (UniProt P04629); test: Inhibition of recombinant human N-terminal His6-tagged TrkA (440 to end residues) expressed in baculovirus infected Sf21 insect cells at 1 uM using KKKSPGEYVNIEFG as substrate in presence of [gamma-33P]-ATP or [gamma-32P]-ATP relative to control
[20] = tested on: RAF proto-oncogene serine/threonine-protein kinase (Homo sapiens), P04049 [Y340D,Y341D]; test: Inhibition of recombinant human N-terminal GST-tagged c-RAF Y340D/Y341D double mutant (306 to 648 residues) expressed in baculovirus infected Sf21 insect cells at 1 uM using MEK1(K97R) as substrate in presence of [gamma-33P]-ATP or [gamma-32P]-ATP relative to control
Angiopoietin-1 receptor = Angiopoietin-1 receptor (Homo sapiens, UniProt Q02763); test: Inhibition of recombinant human N-terminal His6-tagged Tie2 (771 to end residues) expressed in baculovirus infected Sf21 insect cells at 1 uM using Poly (Glu4-Tyr) (4:1) as substrate in presence of [gamma-33P]-ATP or [gamma-32P]-ATP relative to control
[21] = molecular target: Ephrin type-B receptor 4 (Homo sapiens) (UniProt P54760); test: Inhibition of recombinant human N-terminal His6-tagged EphB4 (561 to end residues) expressed in baculovirus infected Sf21 insect cells using poly (Glu, Tyr) (4:1) as substrate in presence of [gamma-33P]-ATP or [gamma-32P]-ATP relative to control; settings: concentration not given here

Fibroblast growth factor receptor 1, sequence (P11362 whole entry, the tested form may be a part): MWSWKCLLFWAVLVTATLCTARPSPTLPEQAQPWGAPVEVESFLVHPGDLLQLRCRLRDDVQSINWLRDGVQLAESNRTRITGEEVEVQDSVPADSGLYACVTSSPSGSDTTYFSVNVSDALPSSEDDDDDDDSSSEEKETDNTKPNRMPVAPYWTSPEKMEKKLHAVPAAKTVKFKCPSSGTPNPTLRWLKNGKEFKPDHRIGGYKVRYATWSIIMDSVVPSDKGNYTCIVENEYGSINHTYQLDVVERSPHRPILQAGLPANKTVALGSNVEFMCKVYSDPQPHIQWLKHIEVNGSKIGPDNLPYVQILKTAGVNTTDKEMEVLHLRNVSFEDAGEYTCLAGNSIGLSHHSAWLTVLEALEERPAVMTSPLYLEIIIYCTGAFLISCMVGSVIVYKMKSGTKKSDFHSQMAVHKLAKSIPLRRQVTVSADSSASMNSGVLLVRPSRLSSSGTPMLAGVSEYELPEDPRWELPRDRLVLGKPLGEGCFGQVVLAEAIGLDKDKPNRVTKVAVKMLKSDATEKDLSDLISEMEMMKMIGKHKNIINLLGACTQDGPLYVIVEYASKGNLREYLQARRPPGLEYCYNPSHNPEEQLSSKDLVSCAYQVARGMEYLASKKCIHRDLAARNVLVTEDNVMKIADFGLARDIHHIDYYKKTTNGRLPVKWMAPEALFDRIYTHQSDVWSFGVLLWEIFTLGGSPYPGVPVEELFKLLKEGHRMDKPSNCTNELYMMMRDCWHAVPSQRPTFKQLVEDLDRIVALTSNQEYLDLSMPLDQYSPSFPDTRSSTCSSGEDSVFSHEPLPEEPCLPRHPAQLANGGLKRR
Receptor-type tyrosine-protein kinase FLT3 (Homo sapiens), sequence (P36888 whole entry): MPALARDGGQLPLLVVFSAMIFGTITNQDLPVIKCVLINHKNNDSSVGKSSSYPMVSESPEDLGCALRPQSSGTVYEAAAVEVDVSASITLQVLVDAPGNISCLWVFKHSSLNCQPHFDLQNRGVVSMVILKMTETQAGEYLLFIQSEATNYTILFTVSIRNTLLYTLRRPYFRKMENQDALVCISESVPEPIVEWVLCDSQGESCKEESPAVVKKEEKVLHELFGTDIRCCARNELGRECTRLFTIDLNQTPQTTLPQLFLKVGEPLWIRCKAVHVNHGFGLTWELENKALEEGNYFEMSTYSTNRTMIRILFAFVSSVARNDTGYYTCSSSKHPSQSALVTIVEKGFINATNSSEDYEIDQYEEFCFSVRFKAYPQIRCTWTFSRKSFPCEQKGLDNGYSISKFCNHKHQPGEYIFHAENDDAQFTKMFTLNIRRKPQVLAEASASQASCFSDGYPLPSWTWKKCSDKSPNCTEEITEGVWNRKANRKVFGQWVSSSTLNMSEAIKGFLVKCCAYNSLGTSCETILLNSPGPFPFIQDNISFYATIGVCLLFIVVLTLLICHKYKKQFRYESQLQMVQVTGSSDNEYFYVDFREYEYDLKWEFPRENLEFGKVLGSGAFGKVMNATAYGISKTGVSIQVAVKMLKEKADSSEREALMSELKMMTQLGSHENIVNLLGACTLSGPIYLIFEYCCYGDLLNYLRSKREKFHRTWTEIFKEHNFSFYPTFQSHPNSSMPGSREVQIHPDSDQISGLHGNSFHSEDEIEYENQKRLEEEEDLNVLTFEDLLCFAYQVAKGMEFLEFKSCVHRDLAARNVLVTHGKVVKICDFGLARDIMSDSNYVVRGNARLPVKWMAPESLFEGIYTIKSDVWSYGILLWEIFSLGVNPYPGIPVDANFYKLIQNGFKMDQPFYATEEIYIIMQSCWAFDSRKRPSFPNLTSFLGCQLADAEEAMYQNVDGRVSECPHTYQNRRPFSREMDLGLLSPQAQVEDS
Angiopoietin-1 receptor, sequence (Q02763 whole entry): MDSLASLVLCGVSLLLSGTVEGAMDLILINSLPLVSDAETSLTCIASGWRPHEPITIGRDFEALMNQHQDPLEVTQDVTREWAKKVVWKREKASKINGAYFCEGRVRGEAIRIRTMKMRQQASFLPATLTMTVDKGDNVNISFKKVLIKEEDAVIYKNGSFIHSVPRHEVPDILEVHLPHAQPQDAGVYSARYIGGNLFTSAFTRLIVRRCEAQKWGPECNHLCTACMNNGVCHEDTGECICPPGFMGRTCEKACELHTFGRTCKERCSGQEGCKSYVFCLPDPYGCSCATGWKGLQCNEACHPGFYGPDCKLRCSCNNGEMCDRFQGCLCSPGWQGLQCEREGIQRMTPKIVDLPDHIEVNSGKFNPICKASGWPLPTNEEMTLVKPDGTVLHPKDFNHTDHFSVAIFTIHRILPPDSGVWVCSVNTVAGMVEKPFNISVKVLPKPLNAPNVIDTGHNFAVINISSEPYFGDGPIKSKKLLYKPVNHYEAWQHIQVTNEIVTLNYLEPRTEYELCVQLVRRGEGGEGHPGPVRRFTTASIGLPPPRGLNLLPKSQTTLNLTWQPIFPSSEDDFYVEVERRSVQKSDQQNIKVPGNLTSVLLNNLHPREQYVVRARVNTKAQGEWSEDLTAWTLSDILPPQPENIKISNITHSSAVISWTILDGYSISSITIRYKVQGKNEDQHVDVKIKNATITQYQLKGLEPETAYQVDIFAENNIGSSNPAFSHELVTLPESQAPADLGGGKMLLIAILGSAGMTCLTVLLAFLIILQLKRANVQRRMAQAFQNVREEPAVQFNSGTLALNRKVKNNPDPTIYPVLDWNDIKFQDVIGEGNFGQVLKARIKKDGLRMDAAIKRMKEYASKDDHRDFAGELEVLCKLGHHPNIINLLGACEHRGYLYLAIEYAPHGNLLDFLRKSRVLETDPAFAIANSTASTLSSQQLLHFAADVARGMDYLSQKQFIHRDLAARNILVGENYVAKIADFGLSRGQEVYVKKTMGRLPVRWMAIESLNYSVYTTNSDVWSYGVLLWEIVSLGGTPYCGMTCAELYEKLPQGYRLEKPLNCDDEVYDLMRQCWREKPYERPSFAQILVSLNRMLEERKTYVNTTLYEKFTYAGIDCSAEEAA
NUAK family SNF1-like kinase 1 (Homo sapiens), sequence (O60285 whole entry): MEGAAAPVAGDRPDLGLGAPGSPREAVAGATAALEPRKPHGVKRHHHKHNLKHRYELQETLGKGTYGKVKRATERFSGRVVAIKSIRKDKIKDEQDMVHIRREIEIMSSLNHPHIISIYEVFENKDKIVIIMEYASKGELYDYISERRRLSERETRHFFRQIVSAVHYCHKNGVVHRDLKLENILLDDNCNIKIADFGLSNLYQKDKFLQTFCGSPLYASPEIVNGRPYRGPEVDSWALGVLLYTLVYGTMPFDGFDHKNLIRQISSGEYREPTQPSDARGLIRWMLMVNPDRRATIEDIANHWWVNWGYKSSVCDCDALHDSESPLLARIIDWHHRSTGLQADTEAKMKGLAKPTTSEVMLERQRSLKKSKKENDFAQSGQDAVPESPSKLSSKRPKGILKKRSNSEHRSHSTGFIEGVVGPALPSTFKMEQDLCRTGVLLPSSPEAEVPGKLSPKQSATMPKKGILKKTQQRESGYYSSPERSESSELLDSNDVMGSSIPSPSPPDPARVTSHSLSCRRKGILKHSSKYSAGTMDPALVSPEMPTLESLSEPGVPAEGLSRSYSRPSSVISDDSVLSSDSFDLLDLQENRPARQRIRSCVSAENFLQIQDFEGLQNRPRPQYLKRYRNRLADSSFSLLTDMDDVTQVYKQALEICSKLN
High affinity nerve growth factor receptor (Homo sapiens), sequence (P04629 33-796 limits assumed): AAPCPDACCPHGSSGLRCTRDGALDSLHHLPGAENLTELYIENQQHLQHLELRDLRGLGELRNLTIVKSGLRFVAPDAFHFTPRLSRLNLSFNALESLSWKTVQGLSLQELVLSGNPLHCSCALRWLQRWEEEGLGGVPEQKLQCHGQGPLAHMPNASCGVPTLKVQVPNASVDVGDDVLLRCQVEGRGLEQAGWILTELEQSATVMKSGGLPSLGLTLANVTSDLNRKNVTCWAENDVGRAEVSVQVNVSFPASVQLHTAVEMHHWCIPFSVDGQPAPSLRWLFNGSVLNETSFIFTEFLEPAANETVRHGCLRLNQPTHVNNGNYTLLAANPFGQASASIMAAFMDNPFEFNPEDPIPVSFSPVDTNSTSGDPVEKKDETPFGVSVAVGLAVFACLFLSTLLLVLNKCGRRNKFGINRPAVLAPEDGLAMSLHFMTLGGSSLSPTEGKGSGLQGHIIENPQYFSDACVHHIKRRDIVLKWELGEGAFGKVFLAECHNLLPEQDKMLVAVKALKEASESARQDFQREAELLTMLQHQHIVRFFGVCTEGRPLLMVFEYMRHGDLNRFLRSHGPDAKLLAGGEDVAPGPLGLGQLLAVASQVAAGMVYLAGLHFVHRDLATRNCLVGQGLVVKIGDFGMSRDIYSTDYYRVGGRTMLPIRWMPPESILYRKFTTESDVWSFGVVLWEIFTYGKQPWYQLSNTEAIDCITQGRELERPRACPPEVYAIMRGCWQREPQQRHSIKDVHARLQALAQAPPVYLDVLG
Ribosomal protein S6 kinase alpha-1 (Homo sapiens), sequence (Q15418 whole entry): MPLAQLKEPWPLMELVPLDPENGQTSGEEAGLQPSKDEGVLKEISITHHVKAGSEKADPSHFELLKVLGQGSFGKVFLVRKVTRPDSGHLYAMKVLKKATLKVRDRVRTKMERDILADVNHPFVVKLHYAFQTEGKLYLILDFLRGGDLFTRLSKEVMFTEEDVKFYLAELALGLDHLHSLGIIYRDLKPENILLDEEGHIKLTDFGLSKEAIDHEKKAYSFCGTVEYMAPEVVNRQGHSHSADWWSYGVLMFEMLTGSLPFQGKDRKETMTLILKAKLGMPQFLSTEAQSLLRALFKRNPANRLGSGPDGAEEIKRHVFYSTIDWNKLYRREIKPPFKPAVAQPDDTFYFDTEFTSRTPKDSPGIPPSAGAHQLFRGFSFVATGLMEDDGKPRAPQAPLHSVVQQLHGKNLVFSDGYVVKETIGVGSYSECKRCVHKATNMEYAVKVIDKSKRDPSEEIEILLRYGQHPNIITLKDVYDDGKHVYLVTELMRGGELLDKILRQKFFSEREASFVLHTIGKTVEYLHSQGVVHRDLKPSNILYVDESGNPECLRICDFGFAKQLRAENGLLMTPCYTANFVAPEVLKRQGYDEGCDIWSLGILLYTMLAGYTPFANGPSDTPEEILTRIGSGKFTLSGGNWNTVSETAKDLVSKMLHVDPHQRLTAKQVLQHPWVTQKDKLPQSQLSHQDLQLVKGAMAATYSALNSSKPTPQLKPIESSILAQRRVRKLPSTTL

Cc1cccc(Cn2nc(C)c3c(NC(=O)c4csc5c(N)ncnc45)cccc32)n1 gave an AUC(0-t) at 7 h [1] of 3370 ng·h/mL, a clearance [2] of 15 mL/min/kg and an AUC(0-t) at 7 h [3] of 4040 ng·h/mL. For the same molecule, the remaining at 1 h [4] was 87%, the IC50 (Cytochrome P450 2D6) was > 20 µM and the IC50 [5] was > 50 µM. For the same molecule, the IC50 [6] was 64 nM, the IC50 [7] was 145 nM and the IC50 [8] was 527 nM. For the same molecule, the inhibition [9] was 35%, the inhibition [10] was 20% and the inhibition [11] was 27%. It also gave an inhibition [12] of -2%, an inhibition [13] of -9% and an inhibition [14] of 59%. For the same molecule, the inhibition [15] was -9%, the inhibition [16] was 19% and the inhibition [17] was -2%. The inhibition [18] was 14%, the inhibition [19] was 27% and the inhibition [20] was > 60%. The inhibition (Angiopoietin-1 receptor) was > 60% and the inhibition [21] was 2%.
